system: Aorta; experiment: Vasorelaxation activity in Sprague-Dawley rat aortic assessed as inhibition of phenylephrin-induced contraction; type: functional, tissue-based
Summary of the method: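 Endothelium-intact aortic rings from adult male rats (280–320 g) held isometrically at 1.8 g passive tension for 60 min; endothelium confirmed by >98% relaxation to acetylcholine (3 µM). Tonic contraction to phenylephrine (0.3 µM) set as 100%. Compound added cumulatively, 0.01–100 µM, one curve per ring. IC50 taken from percent-relaxation curves; mean ± SE of n independent experiments.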

Going from `COc1cc2c(cc1O)C(=O)c1nccc3c(OC)c4c(c-2c13)OCO4` [ISOFILIFORMINE] to `COc1cc2c(cc1O)C[C@@H]1NCCc3c(OC)c4c(c-2c31)OCO4` [CASSYTHINE], the IC50 falls from 32 µM to 0.09 µM (360-fold).

`COC1=C[C@@]23CCN(C)[C@@H](Cc4cc(OC)c(OC)cc42)C3=CC1=O` and `COC1=C[C@@]23CCN(C)[C@@H](Cc4ccc(OC)c(O)c42)C3=CC1=O` are within 1.5-fold of each other in IC50: 28.9 µM for the first, 32.8 µM for the second.

First: COc1ccc2c(c1C(=O)O)-c1c3c(c(OC)c4c1[C@H](C2)NCC4)OCO3 [CASSYTHIC ACID]
Second: COc1ccc2c(c1OC)-c1c3c(c(OC)c4c1[C@H](C2)NCC4)OCO3
The IC50 of the first is 6.7-fold lower: 2.48 µM for the first, 16.5 µM for the second. The first is the more potent here.

`COc1cc(-c2oc3cc(O)cc(O)c3c(=O)c2O[C@@H]2O[C@H](CO[C@@H]3O[C@@H](C)[C@H](O)[C@@H](O)[C@H]3O)[C@@H](O)[C@H](O)[C@H]2O)ccc1O` [NARCISSIN] and `COc1cc(-c2oc3cc(O)cc(O)c3c(=O)c2O[C@@H]2O[C@H](CO)[C@@H](O)[C@H](O)[C@H]2O)ccc1O` are within 1.5-fold of each other in IC50: 16.8 µM for the first, 23.6 µM for the second.

First: COc1cc2c(cc1OC)-c1c3c(cc4c1[C@H](C2)N(C)CC4)OCO3 [DICENTRINE]
Second: CN1CCc2cc3c(c4c2[C@@H]1Cc1cc2c(cc1-4)OCO2)OCO3 [NEOLITSINE]
The IC50 of the first is 3.6-fold lower: 0.08 µM for the first, 0.29 µM for the second.
